MC4R antag cAMP: antagonists of human melanocortin 4 receptor (MC4R) | inhibition, % at 6.5 µM | MC4R-expressing cells, MTII-stimulated cAMP, LANCE TR-FRET | 360,000 tested, 0.48% active;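 active = inhibition above its plate's cutoff, the mean of tested wells on that plate plus 3 SD, cut at about 29% in these data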
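system = U2OS cells with stable human MC4R expression | also added = Melanotan II challenge after compound preincubation | dosing = one concentration, 6.5 µM nominal | incubation = compound 30 min, challenge 1 h, detection 1 h | measured by = TR-FRET with Eu-cAMP and labeled anti-cAMP, 671 nm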
OPRM1-OPRD1 ag: agonists of human mu-delta opioid receptor heterodimerization. P35372+P41143. cells, OPRM1-OPRD1 heterodimerization, luminescence. activation, % at 9.3 µM. 340,000 tested, 0.3% active. AID 504326; in the data active = activation above about 18%
Target sequence (P35372 whole entry, looked up): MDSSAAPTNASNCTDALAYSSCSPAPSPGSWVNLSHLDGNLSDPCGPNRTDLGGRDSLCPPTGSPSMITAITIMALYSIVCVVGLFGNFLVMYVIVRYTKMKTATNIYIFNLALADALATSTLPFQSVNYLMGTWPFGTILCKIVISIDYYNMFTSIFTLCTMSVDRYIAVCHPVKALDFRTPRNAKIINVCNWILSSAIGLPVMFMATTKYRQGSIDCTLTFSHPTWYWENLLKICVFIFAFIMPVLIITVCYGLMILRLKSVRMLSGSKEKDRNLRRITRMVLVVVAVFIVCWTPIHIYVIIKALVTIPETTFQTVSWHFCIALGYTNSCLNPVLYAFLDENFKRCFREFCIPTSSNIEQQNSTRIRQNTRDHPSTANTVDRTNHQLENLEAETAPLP
Target sequence (P41143 whole entry, looked up): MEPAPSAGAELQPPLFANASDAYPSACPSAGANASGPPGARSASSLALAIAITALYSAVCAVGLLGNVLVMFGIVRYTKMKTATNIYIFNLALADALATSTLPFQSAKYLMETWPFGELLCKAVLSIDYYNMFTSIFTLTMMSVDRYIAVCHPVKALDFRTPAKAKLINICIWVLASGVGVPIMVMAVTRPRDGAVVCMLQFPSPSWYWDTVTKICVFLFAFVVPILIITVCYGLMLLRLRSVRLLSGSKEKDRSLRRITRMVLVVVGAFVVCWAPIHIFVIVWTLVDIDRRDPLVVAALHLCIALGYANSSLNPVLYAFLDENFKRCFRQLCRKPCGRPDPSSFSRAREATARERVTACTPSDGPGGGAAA
OPRM1-OPRD1 inv: mu-delta opioid heterodimer inverse agonism; P35372+P41143; cell-based MOR-DOR heterodimer luminescence; inhibition, % at 9.3 µM; 340,000 tested, 0.21% active; AID 504357; in the data active = inhibition above about 22%, passing the limit was not always enough
HTR5A inv ag: HTR5A inverse agonism, opioid heterodimer counter-screen | P47898 | HTR5A cell line, luminescence | inhibition, % at 9.3 µM | 340,000 tested, 0.083% active; in the data active = inhibition mostly above about 23%, no sharp cut-off; inactive = mostly below about 18%
HTR5A ag: HTR5A agonism, opioid heterodimer counter-screen; P47898; HTR5A agonist assay, luminescence, cell-based; activation, % at 9.3 µM; 340,000 tested, 0.61% active; AID 504692; in the data active = activation mostly above about 9.5%, no sharp cut-off; inactive = mostly below about 7.6%
MC4R barr agon: activates human MC4R beta-arrestin recruitment | P32245 | U2OS MC4R beta-arrestin complementation, luminescence; percent of melanotan II response, DMSO zero | activation, % at 8.9 µM | 360,000 tested, 0.98% active;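 active = activation above a per-plate cutoff, the mean activation of sample wells on that plate plus 3 SD, cut at about 8% in these data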
MC4R barr conf: human MC4R beta-arrestin agonism confirmation. activation, % at 8.9 µM. U2OS MC4R beta-arrestin recruitment, luminescence; scaled DMSO 0%, Melanotan II 100%. AID 602192. 2,400 tested, 31% active. shares compounds with MC4R barr agon;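 active = mean activation across replicates above the hit cutoff set in the earlier primary screen, cut at about 8% in these data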
MOR DOR agonist: OPRM1-OPRD1 heterodimer agonism counter-screen; shares compounds with MC4R barr agon; U2OS PathHunter beta-arrestin, beta-gal luminescence; percent of deltorphin B response, DMSO zero; activation, % at 9.2 µM; 2,400 tested, 5.8% active; AID 602194;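 active = mean activation across replicates exceeds the hit threshold derived in the earlier primary screen, cut at about 18% in these data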
Hits are given with their value. The list is not random: actives were taken first. Their share in the collection is about 2.4%.

For COCCNC(=O)c1cccc2c(-c3cnn(C)c3)coc12 the results were MC4R antag cAMP inactive and MC4R barr agon inactive.
For Cc1[nH]nc2nc(SCC(=O)NC3CCCCC3)n(-c3ccc(Br)cc3)c(=N)c12 the results were MC4R antag cAMP inactive, OPRM1-OPRD1 ag inactive, OPRM1-OPRD1 inv inactive, HTR5A inv ag inactive, HTR5A ag inactive, MC4R barr agon 17, MC4R barr conf inactive and MOR DOR agonist 23.
`CC(=O)c1cccc(NC(=O)c2ccccc2OCc2ccc(F)cc2)c1` gave MC4R antag cAMP inactive, OPRM1-OPRD1 ag inactive, OPRM1-OPRD1 inv inactive, HTR5A inv ag inactive, HTR5A ag inactive, MC4R barr agon 14, MC4R barr conf inactive and MOR DOR agonist inactive.
O=C(c1cccc([N+](=O)[O-])c1)N1CCN(c2cccc(Cl)c2)CC1 was read as MC4R antag cAMP inactive, OPRM1-OPRD1 ag inactive, OPRM1-OPRD1 inv inactive, HTR5A inv ag inactive, HTR5A ag inactive and MC4R barr agon inactive.
CCS(=O)(=O)c1nc(S(=O)(=O)c2ccc(Cl)cc2)c(NCCCN2CCOCC2)s1 was read as MC4R antag cAMP inactive, OPRM1-OPRD1 ag inactive, OPRM1-OPRD1 inv inactive, HTR5A inv ag inactive, HTR5A ag inactive and MC4R barr agon inactive.
Screening COc1ccc(NC(=O)c2ccc(-c3csc(C)n3)cc2)cc1 returned MC4R antag cAMP inactive, OPRM1-OPRD1 ag inactive, OPRM1-OPRD1 inv inactive, HTR5A inv ag inactive, HTR5A ag inactive and MC4R barr agon inactive.
COc1ccccc1N=c1oc2c(OC)cccc2cc1C(=O)NCc1ccco1 was read as MC4R antag cAMP inactive, OPRM1-OPRD1 ag inactive, OPRM1-OPRD1 inv inactive, HTR5A inv ag inactive, HTR5A ag inactive, MC4R barr agon 24, MC4R barr conf inactive and MOR DOR agonist 25.
`Cc1ncsc1CCC(=O)N1CCCC(C(=O)c2cccc(Cl)c2)C1` (stereo unspecified) gave MC4R antag cAMP inactive, OPRM1-OPRD1 ag inactive, OPRM1-OPRD1 inv inactive, HTR5A inv ag inactive, HTR5A ag inactive and MC4R barr agon inactive.
COc1ccc(-c2cc(NC=O)c3ncc(-c4ccc(C(C)=O)cc4)n3c2)cn1 was read as MC4R antag cAMP inactive, MC4R barr agon 17, MC4R barr conf 16 and MOR DOR agonist inactive.
For COc1cc(CNC(=O)Nc2nc(C(N)Cc3ccc(C(F)(F)F)cc3)cs2)cc(OC)c1OC (stereo unspecified) the results were MC4R antag cAMP inactive, MC4R barr agon 10, MC4R barr conf inactive and MOR DOR agonist inactive.
`O=C(c1cccc(OC2CCN(Cc3ccc(F)cc3)CC2)c1)N1CCCC1` gave MC4R antag cAMP inactive, OPRM1-OPRD1 ag inactive, OPRM1-OPRD1 inv inactive, HTR5A inv ag inactive, HTR5A ag inactive and MC4R barr agon inactive.
O=C(/C=C/c1ccc(OC(F)F)cc1)OCC(=O)N1CCc2ccccc21 was read as MC4R antag cAMP inactive, OPRM1-OPRD1 ag inactive, OPRM1-OPRD1 inv inactive, HTR5A inv ag inactive, HTR5A ag inactive, MC4R barr agon 13.2, MC4R barr conf inactive and MOR DOR agonist inactive.
Screening CSc1ncccc1C(=O)OCc1ccc([N+](=O)[O-])cc1 returned MC4R antag cAMP inactive, OPRM1-OPRD1 ag inactive, OPRM1-OPRD1 inv inactive, HTR5A inv ag inactive, HTR5A ag inactive, MC4R barr agon 12, MC4R barr conf inactive and MOR DOR agonist inactive.
`Nc1nc(CCl)nc(N(c2ccccc2)c2ccccc2)n1` gave MC4R antag cAMP inactive, MC4R barr agon 18, MC4R barr conf 13 and MOR DOR agonist 31.
Screening Cc1cccc(-n2nc3c(c2NC(=O)c2ccc(S(=O)(=O)N4CCOCC4)cc2)CSC3)c1C returned MC4R antag cAMP inactive, OPRM1-OPRD1 ag inactive, OPRM1-OPRD1 inv inactive, HTR5A inv ag inactive, HTR5A ag inactive and MC4R barr agon inactive.
`CC1=NN(c2ccc(C)cc2)C(=O)/C1=C\C=C\c1ccccc1` gave MC4R antag cAMP inactive, OPRM1-OPRD1 ag inactive, OPRM1-OPRD1 inv inactive, HTR5A inv ag inactive, HTR5A ag inactive and MC4R barr agon inactive.
For CCC(C(=O)OCC(=O)NC(=O)NC(C)(C)C)c1ccccc1 (stereo unspecified) the results were MC4R antag cAMP inactive, OPRM1-OPRD1 ag inactive, OPRM1-OPRD1 inv inactive, HTR5A inv ag inactive, HTR5A ag inactive, MC4R barr agon 9.7, MC4R barr conf inactive and MOR DOR agonist inactive.
`COc1ccc(CNC(=S)Nc2ccc3nc(N4CCOCC4)cc(C)c3c2)cc1` gave MC4R antag cAMP inactive, OPRM1-OPRD1 ag inactive, OPRM1-OPRD1 inv inactive, HTR5A inv ag inactive, HTR5A ag inactive, MC4R barr agon 40.8, MC4R barr conf 11.1 and MOR DOR agonist inactive.
For O=C(COC(=O)c1ccccc1O)Nc1cccc2ccccc12 the results were MC4R antag cAMP inactive, OPRM1-OPRD1 ag inactive, OPRM1-OPRD1 inv inactive, HTR5A inv ag inactive, HTR5A ag inactive, MC4R barr agon 12, MC4R barr conf inactive and MOR DOR agonist inactive.
For CCOc1ccccc1CNC(=O)Cn1ccc2cc(S(=O)(=O)N3CCCC3)ccc21 the results were MC4R antag cAMP inactive, OPRM1-OPRD1 ag inactive, OPRM1-OPRD1 inv inactive, HTR5A inv ag inactive, HTR5A ag inactive and MC4R barr agon inactive.
`COc1ccccc1C(=O)NC(=S)Nc1ccc(NC(=O)c2cccs2)cc1` gave MC4R antag cAMP inactive, OPRM1-OPRD1 ag inactive, OPRM1-OPRD1 inv inactive, HTR5A inv ag inactive, HTR5A ag inactive, MC4R barr agon 27, MC4R barr conf inactive and MOR DOR agonist inactive.
Screening O=C(NCCc1ccccc1)[C@@H]1CC=C[C@@H]2CCN(Cc3ccc(Cl)c(Cl)c3)C(=O)[C@@H]21 returned MC4R antag cAMP inactive, OPRM1-OPRD1 ag inactive, OPRM1-OPRD1 inv inactive, HTR5A inv ag inactive, HTR5A ag inactive, MC4R barr agon 12, MC4R barr conf 9.3 and MOR DOR agonist inactive.
Screening Cc1ccc(CN2CC(C(=O)Nc3nnc(SCc4c(Cl)cccc4Cl)s3)CC2=O)cc1 (stereo unspecified) returned MC4R antag cAMP inactive, OPRM1-OPRD1 ag inactive, OPRM1-OPRD1 inv inactive, HTR5A inv ag inactive, HTR5A ag inactive, MC4R barr agon 29, MC4R barr conf inactive and MOR DOR agonist inactive.
`CCN1CCN(CCCNC(=O)c2ccc3c(Cl)c4c(nc3c2)CCCC4)CC1` gave MC4R antag cAMP inactive, OPRM1-OPRD1 ag inactive, OPRM1-OPRD1 inv inactive, HTR5A inv ag inactive, HTR5A ag inactive and MC4R barr agon inactive.
Screening COc1ccc(Cl)cc1NC(=O)CN1CCN(Cc2ccccc2)CC1 returned MC4R antag cAMP inactive, OPRM1-OPRD1 ag inactive, OPRM1-OPRD1 inv inactive, HTR5A inv ag inactive, HTR5A ag inactive and MC4R barr agon inactive.
